SMILES strings stand for the structures.

This data set in a line: Toxicity liver stage against HepG2, at 10uM. The class given is cell-based. Also on record: test concentration 10 uM, cell line HepG2-A16-CD81EGFP. The settings on record: human, HepG2-A16-CD81EGFP cells; read-out: INHIBITION
The gist of the method:
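Uninfected HepG2-A16-CD81EGFP cells, 3 × 10^3 per well, 1536-well, plated on prespotted compound at 10 μM final, parasite-free screening media added to match infected plates; puromycin 10 μM positive, DMSO 0.5% negative; run in parallel with 48 h PbLuc assay at 37 °C, 5% CO2; viability by CellTiter-Glo luminescence, normalized to controls.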
`Cc1cccnc1NC(=O)CSc1ccc2c(c1)OCCO2`: the cytotoxicity at 10 µM was -1.66%. The figure for `CC(C)c1nn(CC(=O)N2CCCC2)c(=O)c2c1cnn2C(C)(C)C` is 1.12%; for `CCc1cnc(N2C[C@@H]3[C@@H](C(=O)NC(C)C)CCS(=O)(=O)[C@@H]3C2)nc1` it is -146%. To `CC(C)N1CCc2onc(Cn3cccn3)c2C1` belongs 5.44%; to `Cn1cc(C2CC(=O)NC23CCN(C(=O)C2CC=CC2)CC3)cn1` (stereo not drawn), 8.13%. The figure for `CCCS(=O)(=O)N1CCc2onc(CNc3ncccn3)c2C1` is -2.25%; for `CCS(=O)(=O)N1CCc2onc(CNc3ncccn3)c2C1` it is -0.748%; for `Cc1ccc(-n2ccc3nc(N4CCCC4)ncc3c2=O)cc1C` it is 7.51%. Consider `CNc1ncccc1CN1CCN(C(C)=O)CC(C(N)=O)C1` (stereo not drawn), for which the cytotoxicity at 10 µM came to 2.31%. To `Cc1ccc2nc(C(=O)N3CCCC[C@]4(C)NC(=O)CCC[C@H]34)cn2c1` belongs -9.99%; to `Cc1cc(CCC2CN(Cc3ccccc3C(=O)O)CCO2)ncn1` (stereo not drawn), -19.9%. To `NC(=O)c1ccc(=O)n(Cc2cc(Br)ccc2Cl)n1` belongs 4.71%; to `CC(C(=O)N1CCOCC1)S(=O)(=O)Cc1noc(C(C)(C)C)n1` (stereo not drawn), -14.2%.

Turning to `N#Cc1cccc(OC2CCN(C(=O)c3cncc(O)c3)CC2)c1`, the cytotoxicity at 10 µM came out at 7.28%. To `c1ccc(-c2nnc3n2CCN(c2nc(C4CC4)ns2)C3)cc1` belongs 0.38%. The figure for `CN(C)c1ccc(NC(=O)c2cccc(N(C)C)c2)nc1` is 23.3%; for `Cc1noc(CNC(=O)NCCOc2ccc(Cl)cc2)n1` it is 1.92%; for `CC(C)(CNC(=O)c1ccc(Cl)o1)NC(=O)OC(C)(C)C` it is -2.25%. The figure for `Cc1ccc(C)c(C(=O)NC2CCC(N3C(=O)CCC3=O)CC2)c1` (stereo not drawn) is 3.38%; for `CC(C)N(C)C(=O)COc1ccc(-c2noc(C3CCCO3)n2)cc1` (stereo not drawn) it is 4.24%. With `COCCn1ccc(NCc2sccc2C)n1`, the cytotoxicity at 10 µM is 5.6%. As for `CCC(C)(NCC(=O)NC(=O)NC)c1nc(C)cs1` (stereo not drawn), the cytotoxicity at 10 µM is -4.36%. The figure for `Cn1ccnc1CNc1c(F)cccc1-n1cccn1` is -5.2%; for `CCN(CC)c1ccc(NC(=O)NC(C)Cn2cccn2)cn1` (stereo not drawn) it is 1.35%; for `Cc1nnc2n1CCN(Cc1csc(-c3cnn(C)c3)n1)C2` it is -3.5%. For the compound `CCOc1cccc(NC(=O)c2cscn2)n1`, the cytotoxicity at 10 µM was -3.59%. The figure for `CCN(C)c1ccc(CNC(=O)c2cc(C(N)=O)cs2)cc1F` is 6.36%; for `CCSc1ccc(NC(=O)NC(C)c2ccncc2)cn1` (stereo not drawn) it is -5.14%. To `NC(=O)CCSCc1cc(Br)cc2cccnc12` belongs -7.68%; to `CCC(NCc1ccccc1Cl)c1ccccc1OCC(=O)NC` (stereo not drawn), 13.3%; to `Cc1cc(C)n(CC(=O)NC2CCCCNC2=O)n1` (stereo not drawn), -14.7%. For `CN(Cc1nc(N)nc(N(C)C)n1)Cc1cccc2ccccc12`, the cytotoxicity at 10 µM came to 0.554%.

Take `Cc1ccc(CN(C)C)cc1NC(=O)C1CC=CC1`: the cytotoxicity at 10 µM is -8%. The figure for `Cn1cc(C2CCCN2c2ncnc3[nH]ccc23)cn1` (stereo not drawn) is -9.59%; for `OC(CNc1ccc(Cl)cn1)CN1CCOCC1` (stereo not drawn) it is 4.15%. As to `CC(C)N(C(=O)CCc1ccco1)C1CCOCC1`, the cytotoxicity at 10 µM was -5.63%. To `N#CC(Sc1nnnn1C1CCOCC1)C1CCCCC1` (stereo not drawn) belongs 21.7%; to `O=C(NCCOc1ccc(F)c(F)c1)NCc1cccc(CO)c1`, -8.86%.

Consider `CC(C)c1noc(-c2ccc(N(C)C3CCOCC3)nc2)n1`, for which the cytotoxicity at 10 µM was -17.6%.

As to `CC(=O)c1ccccc1NC(=O)CCN1CCSCC1`, the cytotoxicity at 10 µM is -7.88%. To `Cc1nnc(SCCNC(=O)CC2CCc3ccccc32)s1` (stereo not drawn) belongs -3.13%; to `COc1ccccc1Oc1ncccc1CNC(=O)[C@H](C)O`, -2.64%; to `Cc1occc1C(=O)N1CCCC1c1ccc(C(=O)N2CCOCC2)s1` (stereo not drawn), -143%.

On to `COC(=O)N1CCC(Oc2ccc(C(=O)NCCN(C)C)cc2Cl)CC1`, for which the cytotoxicity at 10 µM is -6.34%.

As to `Cn1ncc2c(N3CC(N4CCCCC4)C3)nc(C3CCCC3)nc21`, the cytotoxicity at 10 µM was -5.07%. For `Cn1cc(CN(C(=O)c2ccc3ncsc3c2)C2CC2)cn1`, the cytotoxicity at 10 µM is 3.11%. To `Cc1cc2cccc(C(=O)N3CC[C@](C)(O)[C@H](C)C3)c2o1` belongs 4%; to `CC(C)OC(C)c1nnc(SCC(=O)O)n1-c1ccc(F)cc1F` (stereo not drawn), -11.6%. To `Cc1ccc2cc(C3(O)CCN(C(=O)[C@@H]4CCCCN4)CC3)ccc2n1` belongs -0.456%.

Take `COCc1noc(CCNc2ncnc3c2CCNCC3)n1`: the cytotoxicity at 10 µM was -5.59%. To `CCN(CCc1nc2cc(C)ccc2[nH]1)C(=O)COC` belongs -5.89%; to `CC(C)C1CN(Cc2c[nH]cn2)CCCN1CC1CC1` (stereo not drawn), 0.127%. To `CC(=O)N1CCC(C(=O)NC2CC(C)(C)Oc3cc(C)ccc32)CC1` (stereo not drawn) belongs -5.41%; to `O=C(c1ccco1)N1CCc2c(nc(-c3ccncc3)[nH]c2=O)C1`, 10.4%; to `Cc1ccc(C)c2c(C)c(C(=O)NCCCn3cnnc3)[nH]c12`, 6.28%.

For the compound `Cc1cc(C)cc(S(=O)(=O)NCC2CNCCOC2)c1` (stereo not drawn), the cytotoxicity at 10 µM is -1.86%.

For the compound `CN(CC1(CO)CCCC1)C(=O)c1cc(COc2ccccc2F)[nH]n1`, the cytotoxicity at 10 µM was found to be 6.2%. To `O=C(NCc1nc[nH]n1)c1cc(COc2ccccc2F)[nH]n1` belongs -3.58%; to `COCc1cc(NCCc2ccc(F)cc2)n2nccc2n1`, -12.6%; to `Cc1nccn1CCC1CCCCN1Cc1ccncc1` (stereo not drawn), 35.2%. For the compound `Cc1ccc(O)c(C(=O)N2CCOCC2c2c(C)nn(C)c2C)c1` (stereo not drawn), the cytotoxicity at 10 µM is -8.53%. To `COc1ccc(C(=O)N2CCN(CCO)CC2)c(F)c1` belongs -3.79%; to `CCN(CC)S(=O)(=O)c1cccc(C(=O)N(C)Cc2ccsc2)c1`, -6.8%; to `CN(Cc1ccsc1)C(=O)c1ccc(S(=O)(=O)NC(C)(C)C)cc1`, -8.01%.

Take `COC1CCN(C(=O)Cc2csc(-c3ccccc3)n2)CC1`: the cytotoxicity at 10 µM is -6.75%. As for `O=C(CN1CCCC1Cn1cccn1)NCCC1=CCCCC1` (stereo not drawn), the cytotoxicity at 10 µM is -2.78%. For `CCc1ncc(C(=O)N2CCC(Nc3ccc(C)nn3)CC2)s1`, the cytotoxicity at 10 µM was -7.94%. The figure for `OC(COCc1ccco1)CN1CCc2c(ncn2C2CC2)C1` (stereo not drawn) is -0.885%; for `Cc1nn(C)c(N(C)C)c1CNCc1ccnc(N2CCCCC2)c1` it is -9.32%.

As to `COc1ccccc1OCCC(=O)N1CCCCC1c1nccs1` (stereo not drawn), the cytotoxicity at 10 µM was -15.7%. To `CN(C)c1cc(CNC(=O)Nc2cccnc2N2CCCC2)ccn1` belongs -20.5%; to `Cc1nn(C)c(N(C)C)c1CNC(C)COc1ccc(F)cc1` (stereo not drawn), -4.38%. The figure for `CCn1cc(NC(=O)NCc2ccc(CO)c(F)c2)cn1` is 8.69%; for `CC(C)CCCNC(=O)Nc1ccc(Cl)c(C(N)=O)c1` it is -0.252%; for `COc1cccc(CN2CCCCC2Cn2nc(C)nc2C)c1` (stereo not drawn) it is -11.5%. As for `Cc1cnn(CC2CN(Cc3nc4ccccc4o3)CCO2)c1` (stereo not drawn), the cytotoxicity at 10 µM is -3.49%. To `Cc1ccc(C(O)CN2CCN(Cc3nccn3C)CC2)cc1C` (stereo not drawn) belongs -37%; to `CCc1nc(C2CCCN(C(=O)c3ccncc3)C2)no1` (stereo not drawn), -13%. To `O=C(NCC(c1ccc(F)cc1)N1CCOCC1)Nc1cn[nH]c1` (stereo not drawn) belongs -15%.

Regarding `CCn1cc(CN2CCCN(C(=O)c3ccco3)CC2)cn1`, the cytotoxicity at 10 µM is -11.3%. To `COc1ccc2c(c1)CN(c1cc(N3CCCC3CO)ncn1)CC2` (stereo not drawn) belongs -4.16%.

On to `CCOc1ccc(CC(CNC(=O)c2ccc(C)o2)C(N)=O)cc1` (stereo not drawn), for which the cytotoxicity at 10 µM turned out to be 3.58%.

On to `COc1cccc(-c2nc(CNC(C)Cn3cccn3)cs2)c1` (stereo not drawn), for which the cytotoxicity at 10 µM was -6.31%.

As for `Cc1nc(CN2CCN(C(=O)c3c(C)noc3C)CC2)cs1`, the cytotoxicity at 10 µM is -23.2%. The figure for `Cc1ccc(C(=O)NCCNc2ncccc2C#N)c(=O)[nH]1` is -7.44%; for `Cc1ccc(CN2C[C@H](OCC3CCOCC3)[C@H]3COC[C@H]32)o1` it is -4.58%; for `CCO[C@H]1CCN(S(=O)(=O)c2cn(C)cn2)[C@H]1Cc1ccccc1` it is 7.95%. To `Fc1cnc(N2CCc3nnc(COc4ccccn4)n3CC2)nc1` belongs 8.13%. Regarding `CCS(=O)(=O)NC[C@]12COC[C@H]1CN(CCc1ccccc1)C2`, the cytotoxicity at 10 µM was determined as 6.07%. Turning to `CN(C)CCN1CCCC12CCN(C(=O)c1ccncc1)CC2`, the cytotoxicity at 10 µM stood at 6.29%. For the compound `c1cncc(COCC2CN(Cc3cccnc3)Cc3ccnn3C2)c1` (stereo not drawn), the cytotoxicity at 10 µM was -136%. To `O=S(=O)(C1CC1)N1CC[C@H]2OCC[C@@]2(COc2ncccc2F)C1` belongs -150%; to `CCOCC1CN(S(=O)(=O)N(C)C)Cc2cnn(CC3CC3)c21` (stereo not drawn), 12%; to `CC(=O)N1[C@H](CN(C)C)C[C@@H]2CN(C(=O)Cc3cccs3)CC[C@@H]21`, -0.155%. The figure for `CCCS(=O)(=O)N1C[C@@H]2CN(Cc3ccoc3)CCO[C@@H]2C1` is -117%; for `CN1CCOCC2(CCCN(C(=O)c3cn(C)cn3)C2)C1` (stereo not drawn) it is 8.47%.

With `CCc1c(C(=O)N2C[C@@H]3CC[C@H]2CN(c2cnccn2)C3)csc1C`, the cytotoxicity at 10 µM came out at 13.3%. The figure for `O=C1CCC2(CCN(Cc3cscn3)CC2)CN1C1CCC(O)CC1` (stereo not drawn) is -4.33%.
